# Measured values of several laboratories.
# Each line is one published result; the experiments were not run side by side.
# ABCG2: Broad substrate specificity ATP-binding cassette transporter ABCG2 (ABCG2, Homo sapiens, UniProt Q9UNQ0)
Structure (SMILES),target or system,test,test system,setting,measurement,value
COc1cc(Nc2ncc(F)c(Nc3ccc4c(n3)NC(=O)C(C)(C)O4)n2)cc(OC)c1OC,ABCG2,"transporter uptake, inhibitor",,cell membranes,Ki,0.065 µM
C[C@H](C(=O)N1Cc2c(-c3ccc(C(=O)N4CCCc5ccccc54)cc3)cnn2C[C@H]1C)c1ccccc1,ABCG2,,"dog, MDCK-MDR1",,Papp B→A,8.4 ×10⁻⁶ cm/s
C=CC1(C)CC(OC(=O)CSCCCCCN(C)C)C2(C)C(C)CCC3(CCC(=O)C32)C(C)C1O (stereo not shown),K562,cell growth or viability,,,IC50,9.67 µM
Cc1n[nH]c(CC(=O)N2Cc3c(-c4ccc(C(=O)N5CCCc6ccccc65)cc4)cnn3C[C@H]2C)n1,ABCG2,,"dog, MDCK-MDR1",,Papp B→A,14.1 ×10⁻⁶ cm/s
COc1ccc2c(=O)n(C)c(-c3ccccc3)nc2c1,,,"male Sprague-Dawley rat, spleen","oral, 30 mg/kg, 15 min",concentration,7.53 ng/mL
Cc1noc(C)c1Cn1cc(N2C(=O)CN(Cc3cccc(O)c3)C2=O)cn1,,,"male Sprague-Dawley rat, plasma","oral, 100 mg/kg, 15 min",concentration,26.7 ng/mL
O=C(O)CSc1nnc(Br)n1-c1ccc(C2CC2)c2ccccc12,ABCG2,"transporter uptake, inhibitor",Caco-2,"100 µM, 2 h",inhibition,38%
CSc1nc2nnnc(O)c2s1,K562,cell growth or viability,,,IC50,> 640 µM
C/C(O)=C(\C#N)C(=O)Nc1ccc(C(F)(F)F)cc1,ABCG2,,Caco-2,"1 µM, 2 h, pH 7.4",Papp B→A,33.4 ×10⁻⁶ cm/s
"CO[C@H](C(=O)N1Cc2c(-c3ccc(C(=O)N4CCCc5ccccc54)cc3)cnn2C[C@H]1C(C)C)c1ccccc1 (single isomer, unassigned)",ABCG2,,"dog, MDCK-MDR1",,Papp B→A,8.4 ×10⁻⁶ cm/s
CCc1cc(-c2noc(-c3cc(OC)nc(C4CCCC4)c3)n2)cc(C)c1OC[C@@H](O)CO,,,"Wistar rat, plasma","oral, 1 mg/kg, 3 h, single dose",concentration,62.7 ng/mL
Cc1nnc(SCC(=O)Nc2ccc(Br)cc2)nc1O,K562,cell growth or viability,,,IC50,> 200 µM
COc1cccc(-c2n[nH]c(SCc3ccccn3)n2)c1OC,,,"female Sprague-Dawley rat, plasma","oral, 100 mg/kg, 1 h, single dose",concentration,62200 ng/mL
CN1CCN=C1c1ccc(NC(=O)c2ccc(C(=O)Nc3ccc(C4=NCCN4C)cc3)cc2)cc1,K562,cell growth or viability,,,IC50,171 µM
CCc1cc(C(=O)NC)c2nccc(N3CCc4c(cc(Cn5ccnc5)cc4-c4cn(C)nc4C(F)(F)F)C3=O)c2c1,,,"male Sprague-Dawley rat, plasma","intravenous, 3 mg/kg",half-life,48 min
COC(=O)/C(C#N)=C1\Nc2ccccc2O1,K562,cell growth or viability,,,IC50,20.7 µM
"CO[C@@H](C(=O)N1Cc2c(-c3ccc(C(=O)N4CCCc5ccccc54)cc3)cnn2C[C@H]1C(C)C)c1cnn(C)c1 (single isomer, unassigned)",ABCG2,,"dog, MDCK-MDR1",,Papp B→A,33.7 ×10⁻⁶ cm/s
C/N=C(/NC)c1ccc(NC(=O)/C=C/c2ccc(/C=C/C(=O)Nc3ccc(/C(=N\C)NC)cc3)cc2)cc1,K562,cell growth or viability,,,IC50,4.31 µM
CCOC(=O)[C@@]12C[C@@H]1[C@@H](n1ccc3c(NC)nc(C#Cc4ccc(Cl)s4)nc31)[C@H](O)[C@@H]2O,,,"male Sprague-Dawley rat, plasma","oral, 1 mg/kg, 2 h",concentration,5.92 ng/mL
